{
  "source": "ChEMBL document CHEMBL2439973",
  "about": "“Discovery of VU0409106: A negative allosteric modulator of mGlu5 with activity in a mouse model of anxiety” (Bioorg Med Chem Lett, 2013)",
  "key": {"Rattus norvegicus [1]": {"species": "Rattus norvegicus", "assay": "Displacement of [3H]-Rolipram from rolipram binding site in rat brain at 10 uM relative to control", "type": "tissue-based"}, "Mesocricetus auratus": {"species": "Mesocricetus auratus", "assay": "Displacement of [3H]-Glyburide from ATP-sensitive potassium channel in hamster pancreatic HIT-T15 beta cells at 10 uM relative to control", "summary_of_the_method": "(§1)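 Tested once at 10 μM in a commercial radioligand binding panel of 68 GPCRs, ion channels, kinases and transporters. Activity is given as displacement of each radioligand relative to control.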"}, "[2]": {"biological_target": "Beta-1 adrenergic receptor (Homo sapiens) (UniProt P08588)", "assay": "Displacement of [125I]-Cyanopindolol from human recombinant adrenergic beta1 receptor expressed in CHO-K1 cells at 10 uM relative to control", "type": "cell-based", "summary_of_the_method": "as §1"}, "[3]": {"biological_target": "Adenosine receptor A2a (Homo sapiens) (UniProt P29274)", "sequence (P29274 whole entry)": "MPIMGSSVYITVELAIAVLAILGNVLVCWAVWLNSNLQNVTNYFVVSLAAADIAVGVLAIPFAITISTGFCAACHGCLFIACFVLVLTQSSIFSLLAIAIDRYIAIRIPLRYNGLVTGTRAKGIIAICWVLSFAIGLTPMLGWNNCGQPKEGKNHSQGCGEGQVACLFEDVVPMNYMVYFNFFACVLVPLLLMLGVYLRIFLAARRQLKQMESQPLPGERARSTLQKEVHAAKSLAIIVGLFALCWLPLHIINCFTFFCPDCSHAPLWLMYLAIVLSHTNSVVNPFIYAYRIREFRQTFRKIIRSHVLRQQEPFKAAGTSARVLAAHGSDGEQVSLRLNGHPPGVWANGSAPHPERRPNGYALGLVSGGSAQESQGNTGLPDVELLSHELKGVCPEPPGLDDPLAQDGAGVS", "assay": "Displacement of [3H]-CGS-21680 from human recombinant adenosine A2A receptor expressed in HEK293 cells at 10 uM relative to control", "type": "cell-based", "summary_of_the_method": "as §1"}, "[4]": {"biological_target": "L-type calcium channel, benzothiazepine binding site (Rattus norvegicus, UniProt P22002+P27732+Q02485)", "assay": "Displacement of [3H]-Diltiazem from L-Type calcium channel benzothiazepine binding site in rat brain at 10 uM relative to control", "type": "tissue-based", "details": "probe [3H]-Diltiazem"}, "Rattus norvegicus [5]": {"species": "Rattus norvegicus", "assay": "Displacement of [3H]-Muscimol from central-type GABAA receptor muscimol binding site in cerebellum-less rat brain homogenate at 10 uM relative to control", "type": "tissue-based", "summary_of_the_method": "as §1"}, "[6]": {"biological_target": "Glutamate NMDA receptor (Rattus norvegicus) (UniProt P35439+Q00959+Q00960+Q00961+Q62645+Q8VHN2+Q9R1M7)", "assay": "Displacement of [3H]-CGP-39653 from NMDA receptor agonist binding site in rat cerebral cortex at 10 uM relative to control", "type": "tissue-based", "summary_of_the_method": "as §1"}, "[7]": {"biological_target": "Neuropeptide Y receptor type 1 (Homo sapiens) (UniProt P25929)", "assay": "Displacement of [125I]-Peptide YY from neuropeptide Y Y1 receptor in human SK-N-MC cells at 10 uM relative to control", "type": "cell-based", "summary_of_the_method": "as §1"}, "[8]": {"biological_target": "Delta-type opioid receptor (Homo sapiens) (UniProt P41143)", "assay": "Displacement of [3H]-Naltrindole from human recombinant delta opioid receptor expressed in HEK293 cells at 10 uM relative to control", "type": "cell-based", "summary_of_the_method": "as §1"}, "Mus musculus [9]": {"species": "Mus musculus", "assay": "Displacement of [125I]-Interleukin-1beta from IL-1 receptor in mouse 3T3-SWISS cells at 10 uM relative to control", "type": "cell-based", "summary_of_the_method": "as §1"}, "[10]": {"biological_target": "D(2) dopamine receptor (Homo sapiens) (UniProt P14416)", "assay": "Displacement of [3H]-Spiperone from human recombinant dopamine D2S receptor expressed in CHO cells at 10 uM relative to control", "type": "cell-based"}, "[11]": {"biological_target": "Neuropeptide Y receptor type 2 (Homo sapiens) (UniProt P49146)", "sequence (P49146 whole entry)": "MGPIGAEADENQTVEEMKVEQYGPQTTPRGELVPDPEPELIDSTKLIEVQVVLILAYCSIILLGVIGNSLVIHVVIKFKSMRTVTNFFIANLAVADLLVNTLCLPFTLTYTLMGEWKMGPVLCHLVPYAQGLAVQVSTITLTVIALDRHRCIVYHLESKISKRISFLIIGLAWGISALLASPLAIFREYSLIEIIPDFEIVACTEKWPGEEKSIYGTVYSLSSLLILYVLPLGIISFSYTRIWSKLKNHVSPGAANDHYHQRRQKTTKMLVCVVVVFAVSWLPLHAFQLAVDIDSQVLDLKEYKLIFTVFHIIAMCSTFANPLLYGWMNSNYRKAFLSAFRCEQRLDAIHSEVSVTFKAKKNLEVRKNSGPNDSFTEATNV", "assay": "Displacement of [125I]-Peptide YY from neuropeptide Y Y2 receptor in human KAN-TS cells at 10 uM relative to control", "type": "cell-based", "summary_of_the_method": "as §1"}, "Rattus norvegicus [12]": {"species": "Rattus norvegicus", "assay": "Displacement of [125I]-Omega-Conotoxin GVIA from N-type calcium channel in rat frontal brain at 10 uM relative to control", "summary_of_the_method": "as §1"}, "[13]": {"biological_target": "Platelet-activating factor receptor (Homo sapiens) (UniProt P25105)", "sequence (P25105 whole entry)": "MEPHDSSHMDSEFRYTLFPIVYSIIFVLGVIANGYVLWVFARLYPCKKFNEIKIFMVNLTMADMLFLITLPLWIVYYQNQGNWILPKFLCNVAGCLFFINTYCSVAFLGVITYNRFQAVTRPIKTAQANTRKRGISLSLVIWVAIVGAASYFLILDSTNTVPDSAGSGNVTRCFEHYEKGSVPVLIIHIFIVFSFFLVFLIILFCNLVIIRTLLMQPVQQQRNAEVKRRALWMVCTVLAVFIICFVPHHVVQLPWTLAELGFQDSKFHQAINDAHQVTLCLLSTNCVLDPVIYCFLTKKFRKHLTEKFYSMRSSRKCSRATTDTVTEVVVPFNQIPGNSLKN", "assay": "Displacement of [3H]-PAF from platelet activating factor receptor in human platelets at 10 uM relative to control", "summary_of_the_method": "as §1"}, "Rattus norvegicus [14]": {"species": "Rattus norvegicus", "assay": "Displacement of [3H]-Batrachotoxin from sodium channel site 2 in rat brain at 10 uM relative to control", "type": "tissue-based", "summary_of_the_method": "as §1"}, "[15]": {"biological_target": "Alpha-1D adrenergic receptor (Homo sapiens) (UniProt P25100)", "sequence (P25100 whole entry)": "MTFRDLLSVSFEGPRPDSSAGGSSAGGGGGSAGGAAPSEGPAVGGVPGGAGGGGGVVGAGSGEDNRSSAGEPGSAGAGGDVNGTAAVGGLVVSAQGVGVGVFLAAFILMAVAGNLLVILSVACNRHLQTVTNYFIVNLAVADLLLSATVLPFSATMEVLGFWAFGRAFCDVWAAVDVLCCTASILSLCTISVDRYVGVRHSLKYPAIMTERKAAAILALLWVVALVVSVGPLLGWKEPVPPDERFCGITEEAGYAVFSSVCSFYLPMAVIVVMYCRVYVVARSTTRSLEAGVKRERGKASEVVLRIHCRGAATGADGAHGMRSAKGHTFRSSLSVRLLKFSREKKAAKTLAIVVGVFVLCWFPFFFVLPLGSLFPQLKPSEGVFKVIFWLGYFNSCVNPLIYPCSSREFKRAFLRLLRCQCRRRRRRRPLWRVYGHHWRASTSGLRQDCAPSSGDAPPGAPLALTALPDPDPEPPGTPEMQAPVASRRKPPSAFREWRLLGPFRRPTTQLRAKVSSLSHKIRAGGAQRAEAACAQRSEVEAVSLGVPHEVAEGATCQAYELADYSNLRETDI", "assay": "Displacement of [3H]-Prazosin from human recombinant adrenergic alpha1D receptor expressed in HEK293 cells at 10 uM relative to control", "type": "cell-based"}, "Rattus norvegicus [16]": {"species": "Rattus norvegicus", "assay": "Displacement of [3H]-Nitrendipine from L-type calcium channel dihydropyridine binding site in rat cerebral cortex at 10 uM relative to control", "type": "tissue-based", "summary_of_the_method": "as §1"}, "[17]": {"biological_target": "Alpha-2A adrenergic receptor (Homo sapiens) (UniProt P08913)", "assay": "Displacement of [3H]-Rauwolscine from human recombinant adrenergic alpha2A receptor expressed in CHO-K1 cells at 10 uM relative to control", "type": "cell-based"}, "[18]": {"biological_target": "Muscarinic acetylcholine receptor M3 (Homo sapiens) (UniProt P20309)", "assay": "Displacement of [3H]-N-Methylscopolamine from human recombinant muscarinic M3 receptor expressed in CHO-K1 cells at 10 uM relative to control", "type": "cell-based", "summary_of_the_method": "as §1"}, "[19]": {"biological_target": "B1 bradykinin receptor (Homo sapiens) (UniProt P46663)", "assay": "Displacement of [3H]-(Des-Arg10)-Kallidin from bradykinin B1 receptor in human IMR90 cells at 10 uM relative to control", "type": "cell-based", "details": "IMR-90", "summary_of_the_method": "as §1"}, "[20]": {"biological_target": "Androgen receptor (Homo sapiens) (UniProt P10275)", "sequence (P10275 whole entry)": "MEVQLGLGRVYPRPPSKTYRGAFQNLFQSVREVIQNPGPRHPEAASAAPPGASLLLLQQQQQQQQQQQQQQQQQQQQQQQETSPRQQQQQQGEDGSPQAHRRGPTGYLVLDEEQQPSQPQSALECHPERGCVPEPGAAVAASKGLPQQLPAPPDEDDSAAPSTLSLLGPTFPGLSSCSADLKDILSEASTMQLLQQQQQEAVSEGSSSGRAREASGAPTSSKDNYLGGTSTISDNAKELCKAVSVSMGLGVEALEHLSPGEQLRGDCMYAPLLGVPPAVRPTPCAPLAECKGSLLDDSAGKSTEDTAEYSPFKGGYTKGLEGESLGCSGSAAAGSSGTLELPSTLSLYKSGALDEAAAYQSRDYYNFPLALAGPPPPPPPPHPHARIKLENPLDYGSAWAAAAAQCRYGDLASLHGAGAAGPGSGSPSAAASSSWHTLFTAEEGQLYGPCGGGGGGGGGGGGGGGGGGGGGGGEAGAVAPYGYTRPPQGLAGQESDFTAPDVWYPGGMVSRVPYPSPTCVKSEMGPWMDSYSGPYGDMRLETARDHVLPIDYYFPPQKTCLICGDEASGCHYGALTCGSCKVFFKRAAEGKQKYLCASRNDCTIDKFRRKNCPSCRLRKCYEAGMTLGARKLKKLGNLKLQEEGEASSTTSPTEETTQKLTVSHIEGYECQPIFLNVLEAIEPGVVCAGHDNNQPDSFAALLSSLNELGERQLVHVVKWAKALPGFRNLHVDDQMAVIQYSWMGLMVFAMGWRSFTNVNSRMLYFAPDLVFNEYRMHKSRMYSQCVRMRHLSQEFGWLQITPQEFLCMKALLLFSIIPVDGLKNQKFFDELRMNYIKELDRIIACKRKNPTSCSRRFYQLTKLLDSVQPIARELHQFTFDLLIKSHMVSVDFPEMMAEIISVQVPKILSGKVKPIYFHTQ", "assay": "Displacement of [3H]-Methyltrienolone from androgen receptor in human LNCAP cells at 10 uM relative to control", "type": "cell-based", "summary_of_the_method": "as §1"}, "Brain [21]": {"system": "Brain", "assay": "Tmax in CD-1 mouse brain at 10 mg/kg, ip by LC-MS/MS analysis", "type": "ADME, organism-based", "set-up": "dose 10 mg/kg, route intraperitoneal", "details": "in vivo"}, "Rattus norvegicus [22]": {"species": "Rattus norvegicus", "assay": "Displacement of [125I]-Triiodothyronine from thyroid hormone receptor in rat liver at 10 uM relative to control", "summary_of_the_method": "as §1"}, "Brain [23]": {"system": "Brain", "assay": "Fraction unbound in mouse brain homogenates by equilibrium dialysis technique", "type": "ADME, tissue-based", "details": "brain homogenate"}, "[24]": {"biological_target": "Beta-2 adrenergic receptor (Homo sapiens) (UniProt P07550)", "assay": "Displacement of [3H]-CGP-12177 from human recombinant adrenergic beta2 receptor expressed in CHO cells at 10 uM relative to control", "type": "cell-based", "summary_of_the_method": "as §1"}, "Plasma": {"system": "Plasma", "assay": "Cmax in CD-1 mouse plasma at 10 mg/kg, ip by LC-MS/MS analysis", "type": "ADME, organism-based", "set-up": "dose 10 mg/kg, route intraperitoneal", "details": "in vivo"}, "Rattus norvegicus [25]": {"species": "Rattus norvegicus", "assay": "Displacement of [3H]-Idazoxan from central-type imidazoline I2 receptor in rat cerebral cortex at 10 uM relative to control", "type": "tissue-based", "summary_of_the_method": "as §1"}, "Mus musculus [26]": {"system": "Mus musculus", "assay": "Anxiolytic activity in ip dosed Harlan CD-1 mouse assessed as inhibition of marble burying behavior", "type": "functional, organism-based", "summary_of_the_method": "(§2)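 Marble burying in mice with deep bedding; compound given IP at a range of doses with 15 min pretreatment, n = 8 per dose; marbles buried counted, brain samples collected right after testing for exposure; comparison to vehicle by Dunnett's test.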"}, "[27]": {"biological_target": "Endothelin-1 receptor (Homo sapiens) (UniProt P25101)", "sequence (P25101 whole entry)": "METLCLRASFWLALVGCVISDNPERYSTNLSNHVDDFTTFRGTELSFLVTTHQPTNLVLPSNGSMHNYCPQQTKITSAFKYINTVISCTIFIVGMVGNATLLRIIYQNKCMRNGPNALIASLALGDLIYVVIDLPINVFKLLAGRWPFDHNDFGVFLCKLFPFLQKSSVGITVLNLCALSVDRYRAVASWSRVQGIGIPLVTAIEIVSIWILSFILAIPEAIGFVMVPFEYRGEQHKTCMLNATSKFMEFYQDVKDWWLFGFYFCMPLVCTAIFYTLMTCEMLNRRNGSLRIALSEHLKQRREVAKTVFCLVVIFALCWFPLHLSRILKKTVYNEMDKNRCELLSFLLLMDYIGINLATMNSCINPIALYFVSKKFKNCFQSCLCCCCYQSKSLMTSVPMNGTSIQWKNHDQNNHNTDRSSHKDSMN", "assay": "Displacement of [125I]-Endothelin-1 from human recombinant ETA receptor expressed in CHO-K1 cells at 10 uM relative to control", "type": "cell-based", "summary_of_the_method": "as §1"}, "Mus musculus [28]": {"system": "Mus musculus", "assay": "Anxiolytic activity in Harlan CD-1 mouse assessed as inhibition of marble burying behavior at >= 3 mg/kg, ip", "type": "functional, organism-based", "set-up": "dose 3 mg/kg", "summary_of_the_method": "as §2"}, "[29]": {"biological_target": "Estrogen receptor (Homo sapiens) (UniProt P03372)", "sequence (P03372 whole entry)": "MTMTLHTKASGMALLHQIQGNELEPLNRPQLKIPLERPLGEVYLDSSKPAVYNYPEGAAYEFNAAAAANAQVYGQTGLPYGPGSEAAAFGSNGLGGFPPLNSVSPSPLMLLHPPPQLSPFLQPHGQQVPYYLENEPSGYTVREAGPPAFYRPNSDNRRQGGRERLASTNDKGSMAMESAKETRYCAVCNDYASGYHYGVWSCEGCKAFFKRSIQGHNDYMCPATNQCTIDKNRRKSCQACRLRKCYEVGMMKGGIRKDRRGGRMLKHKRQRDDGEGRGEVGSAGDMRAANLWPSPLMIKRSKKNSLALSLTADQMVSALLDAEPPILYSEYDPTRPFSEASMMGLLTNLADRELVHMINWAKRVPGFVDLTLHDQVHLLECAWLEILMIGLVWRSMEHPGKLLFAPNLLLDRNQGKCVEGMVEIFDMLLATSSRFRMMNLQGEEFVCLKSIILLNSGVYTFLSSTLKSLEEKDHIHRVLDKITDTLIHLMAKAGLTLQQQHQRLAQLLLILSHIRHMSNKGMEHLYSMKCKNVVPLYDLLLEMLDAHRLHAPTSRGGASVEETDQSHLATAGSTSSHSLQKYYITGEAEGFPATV", "assay": "Displacement of [3H]-Estradiol from human recombinant ERalpha receptor expressed in insect Sf9 cells at 10 uM relative to control", "summary_of_the_method": "as §1"}, "[30]": {"biological_target": "Cannabinoid receptor 1 (Homo sapiens) (UniProt P21554)", "sequence (P21554 whole entry)": "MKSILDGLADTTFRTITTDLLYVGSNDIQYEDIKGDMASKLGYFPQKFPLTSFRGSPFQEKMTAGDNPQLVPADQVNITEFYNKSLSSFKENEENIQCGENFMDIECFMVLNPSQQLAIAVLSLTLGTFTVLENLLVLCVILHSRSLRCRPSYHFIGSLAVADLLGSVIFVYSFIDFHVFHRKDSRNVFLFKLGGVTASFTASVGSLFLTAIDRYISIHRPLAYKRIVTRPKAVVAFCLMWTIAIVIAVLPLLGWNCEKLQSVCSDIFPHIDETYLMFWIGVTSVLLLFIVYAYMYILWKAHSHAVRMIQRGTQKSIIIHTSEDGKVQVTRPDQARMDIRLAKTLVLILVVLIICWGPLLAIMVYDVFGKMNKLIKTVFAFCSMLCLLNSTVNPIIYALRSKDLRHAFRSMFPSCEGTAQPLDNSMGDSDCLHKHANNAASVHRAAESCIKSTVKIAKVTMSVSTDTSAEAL", "assay": "Displacement of [3H]-SR141716A from human recombinant CB1 receptor expressed in rat Chem-1 cells at 10 uM relative to control", "type": "cell-based"}, "[31]": {"biological_target": "5-hydroxytryptamine receptor 2B (Homo sapiens) (UniProt P41595)", "sequence (P41595 whole entry)": "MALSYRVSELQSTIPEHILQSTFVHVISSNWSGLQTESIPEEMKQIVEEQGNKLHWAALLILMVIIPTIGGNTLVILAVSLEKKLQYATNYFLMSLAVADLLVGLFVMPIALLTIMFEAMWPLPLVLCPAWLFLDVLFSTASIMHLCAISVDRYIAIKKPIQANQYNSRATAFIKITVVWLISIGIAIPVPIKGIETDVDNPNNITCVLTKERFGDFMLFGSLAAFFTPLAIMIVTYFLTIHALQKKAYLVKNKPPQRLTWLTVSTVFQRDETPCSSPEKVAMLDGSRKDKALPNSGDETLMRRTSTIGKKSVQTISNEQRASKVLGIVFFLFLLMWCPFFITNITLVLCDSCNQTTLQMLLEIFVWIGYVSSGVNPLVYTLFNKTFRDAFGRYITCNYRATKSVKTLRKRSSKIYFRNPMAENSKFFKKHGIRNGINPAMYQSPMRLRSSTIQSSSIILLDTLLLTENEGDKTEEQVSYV", "assay": "Displacement of [3H]-Lysergic acid diethylamide from human recombinant 5-HT2B receptor expressed in CHO-K1 cells at 10 uM relative to control", "type": "cell-based", "summary_of_the_method": "as §1"}, "[32]": {"biological_target": "Histamine H2 receptor (Homo sapiens) (UniProt P25021)", "sequence (P25021 whole entry)": "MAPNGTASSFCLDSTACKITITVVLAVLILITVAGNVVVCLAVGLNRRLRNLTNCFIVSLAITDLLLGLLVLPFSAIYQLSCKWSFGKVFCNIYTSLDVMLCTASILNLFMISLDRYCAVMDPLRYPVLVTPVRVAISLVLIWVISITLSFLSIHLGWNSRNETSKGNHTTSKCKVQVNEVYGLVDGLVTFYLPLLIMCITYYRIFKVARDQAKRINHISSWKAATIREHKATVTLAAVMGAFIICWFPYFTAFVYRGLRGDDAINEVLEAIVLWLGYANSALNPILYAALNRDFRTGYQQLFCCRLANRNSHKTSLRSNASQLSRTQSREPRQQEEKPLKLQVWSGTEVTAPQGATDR", "assay": "Displacement of [125I]-Aminopotentidine from human recombinant histamine H2 receptor expressed in CHO-K1 cells at 10 uM relative to control", "type": "cell-based", "summary_of_the_method": "as §1"}, "IMR-32": {"system": "IMR-32", "assay": "Displacement of [125I] Epibatidine from nicotinic acetylcholine receptor in human IMR32 cells at 10 uM relative to control", "type": "cell-based", "summary_of_the_method": "as §1"}},
  "note": "The source made the active and inactive calls. The rule behind the calls is not given here.",
  "data": [
    {"smiles": "Cc1csc(NC(=O)c2cc(F)cc(Oc3cncnc3)c2)n1", "values": [
      {"measurement": "inhibition", "setting": "Rattus norvegicus [1]", "value": "> 35", "unit": "%"},
      {"measurement": "inhibition", "setting": "Mesocricetus auratus", "value": "> 35", "unit": "%"},
      {"measurement": "inhibition", "setting": "[2]", "value": "> 35", "unit": "%"},
      {"measurement": "inhibition", "setting": "[3]", "value": "> 35", "unit": "%"},
      {"measurement": "inhibition at 10 µM", "setting": "[4]", "value": "> 35", "unit": "%"},
      {"measurement": "inhibition", "setting": "Rattus norvegicus [5]", "value": "> 35", "unit": "%"},
      {"measurement": "inhibition", "setting": "[6]", "value": "> 35", "unit": "%"},
      {"measurement": "inhibition", "setting": "[7]", "value": "> 35", "unit": "%"},
      {"measurement": "inhibition", "setting": "[8]", "value": "> 35", "unit": "%"},
      {"measurement": "inhibition", "setting": "Mus musculus [9]", "value": "> 35", "unit": "%"},
      {"measurement": "inhibition", "setting": "[10]", "value": "> 35", "unit": "%"},
      {"measurement": "inhibition", "setting": "[11]", "value": "> 35", "unit": "%"},
      {"measurement": "inhibition", "setting": "Rattus norvegicus [12]", "value": "> 35", "unit": "%"},
      {"measurement": "inhibition", "setting": "[13]", "value": "> 35", "unit": "%"},
      {"measurement": "inhibition", "setting": "Rattus norvegicus [14]", "value": "> 35", "unit": "%"},
      {"measurement": "inhibition", "setting": "[15]", "value": "> 35", "unit": "%"},
      {"measurement": "inhibition", "setting": "Rattus norvegicus [16]", "value": "> 35", "unit": "%"},
      {"measurement": "inhibition", "setting": "[17]", "value": "> 35", "unit": "%"},
      {"measurement": "inhibition", "setting": "[18]", "value": "> 35", "unit": "%"},
      {"measurement": "inhibition", "setting": "[19]", "value": "> 35", "unit": "%"},
      {"measurement": "inhibition", "setting": "[20]", "value": "> 35", "unit": "%"},
      {"measurement": "Tmax", "setting": "Brain [21]", "value": 15, "unit": "min"},
      {"measurement": "inhibition", "setting": "Rattus norvegicus [22]", "value": "> 35", "unit": "%"},
      {"measurement": "Fu", "setting": "Brain [23]", "value": 0.082},
      {"measurement": "inhibition", "setting": "[24]", "value": "> 35", "unit": "%"},
      {"measurement": "Cmax", "setting": "Plasma", "value": 1450, "unit": "ng/mL"},
      {"measurement": "inhibition", "setting": "Rattus norvegicus [25]", "value": "> 35", "unit": "%"},
      {"measurement": "inhibition", "setting": "Mus musculus [26]", "value": "Dose-dependent effect"},
      {"measurement": "inhibition", "setting": "[27]", "value": "> 35", "unit": "%"},
      {"measurement": "inhibition", "setting": "Mus musculus [28]", "value": "Active"},
      {"measurement": "inhibition", "setting": "[29]", "value": "> 35", "unit": "%"},
      {"measurement": "inhibition", "setting": "[30]", "value": "> 35", "unit": "%"},
      {"measurement": "inhibition", "setting": "[31]", "value": "> 35", "unit": "%"},
      {"measurement": "inhibition", "setting": "[32]", "value": "> 35", "unit": "%"},
      {"measurement": "inhibition", "setting": "IMR-32", "value": "> 35", "unit": "%"}
    ]}
  ]
}
